This note sets out measurements from ChEMBL document CHEMBL1124273, “Synthesis and antiviral activity of certain 4-substituted and 2,4-disubstituted 7-[(2-hydroxyethoxy)methyl]pyrrolo[2,3-d]pyrimidines” (J Med Chem, 1988).

Each structure is given as a SMILES string. Where only a bound is given, the exact number is not on record here.

The nature of experiment [1]: The compound was tested for cytotoxicity against BSC1 cell. It counts as functional, cell-based. The conditions noted are these: Cercopithecidae, BSC-1. In a few lines: (§1)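 Visual cytotoxicity was scored on uninfected cells in the plaque-reduction plates: BSC-1 (HSV-1 assay) or HFF (HCMV assay), both grown in MEM(E) with 10% FBS. Cells were examined at 35- and 60-fold magnification and scored 0 to 4+ on the day of staining for plaque counting. The highest concentration tested was 100 μM.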

The test system of another experiment is Human alphaherpesvirus 1. Description: Antiviral activity against Herpes simplex virus type 1 determined by plaque reduction assay. It counts as functional, organism-based. For orientation: In a plaque reduction assay, fewer plaques than in the control indicate reduced infectivity or spread.
For the next experiment, the system named is Cytomegalovirus. Description: Inhibitory activity against human cytomegalovirus determined by plaque reduction assay. Conditions: Human betaherpesvirus 5. It counts as functional, organism-based.
Another experiment has as its system HFF. Description: The compound was tested for cytotoxicity against human foreskin fibroblast cell. It counts as functional, cell-based. The method, boiled down: as §1
A short description of experiment [2]: Average percent inhibition of DNA, RNA, and protein synthesis determined in KB cells. It counts as functional, cell-based. The conditions noted are these: Homo sapiens. In a few lines: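 KB cells (human oral epidermoid carcinoma) grown in MEM(H) with 5% FBS. Cytotoxicity was measured as inhibition of radioactive precursor incorporation into DNA, RNA and protein. An I50 for each was obtained by linear regression against log concentration, and the three I50 values were averaged. The highest concentration tested was 100 μM.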

Experiment [3] is described as follows: The compound was tested for cytotoxicity against BSC-1 cells. It counts as functional, cell-based. The conditions noted are these: Cercopithecidae. The method, boiled down: as §1

By IC50 is commonly meant the concentration that gives 50% inhibition. A lower IC50 goes with greater potency. Consider `COc1nc(N)c2ccn(COCCO)c2n1`, for which the IC50 (in experiment [1]; in the experiment on Human alphaherpesvirus 1; with Cytomegalovirus; in the experiment with HFF) was more than 100 µM throughout.

For `CSc1nc(N)c2ccn(COCCO)c2n1`, the IC50 (in experiment [1]; in the experiment on Human alphaherpesvirus 1; in the experiment with Cytomegalovirus; in the experiment with HFF) was more than 100 µM in each case.

As to `Nc1ncnc2c1ccn2COCCO`, the IC50 (in experiment [1]; in the experiment on Human alphaherpesvirus 1; in experiment [2]; with Cytomegalovirus; in the experiment on HFF) was more than 100 µM throughout.

On to `CS(=O)(=O)c1nc(N)c2ccn(COCCO)c2n1`, for which the IC50 (in experiment [1]; in the experiment with Human alphaherpesvirus 1; in the experiment on Cytomegalovirus; in the experiment with HFF) was more than 100 µM throughout.

On to `Nc1nc(Cl)nc2c1ccn2COCCO`, for which the 50% inhibitory concentration (IC50) (in experiment [1]; in the experiment with Human alphaherpesvirus 1; in the experiment on Cytomegalovirus; in the experiment with HFF) was more than 100 µM in each case.

Regarding `Nc1nc(N)c2ccn(COCCO)c2n1`, the IC50 (in experiment [1]; in the experiment on Human alphaherpesvirus 1; in the experiment with Cytomegalovirus; in the experiment on HFF) was more than 100 µM in each case.

For the compound `CSc1nc(Cl)c2ccn(COCCOC(C)=O)c2n1`, the IC50 in experiment [3] was more than 100 µM; in the experiment on Human alphaherpesvirus 1, more than 100 µM; in experiment [2], 33 µM; in the experiment on Cytomegalovirus, more than 100 µM; in the experiment with HFF it was 100 µM.

As to `CSc1nc(Cl)c2ccn(COCCO)c2n1`, the IC50 in experiment [1] was more than 100 µM; in the experiment with Human alphaherpesvirus 1, more than 100 µM; in the experiment with Cytomegalovirus, more than 100 µM; in the experiment with HFF, 30 µM.

In the case of `CC(=O)Nc1nc(Cl)c2ccn(COCCO)c2n1`, the concentration for half-maximal inhibition (IC50) in experiment [1] is more than 100 µM; in the experiment on Human alphaherpesvirus 1, more than 100 µM; in experiment [2] it was 112 µM; in the experiment with Cytomegalovirus it was more than 100 µM; with HFF, more than 100 µM.

`CC(=O)OCCOCn1ccc2c(Cl)nc(Cl)nc21`: the IC50 in experiment [1] is more than 100 µM; with Human alphaherpesvirus 1, more than 100 µM; in the experiment on Cytomegalovirus, 40 µM; with HFF it was 100 µM.

With `Nc1nc(O)nc2c1ccn2COCCO`, the IC50 (in experiment [1]; with Human alphaherpesvirus 1; in the experiment with Cytomegalovirus; in the experiment on HFF) was more than 100 µM each time.

As for `OCCOCn1ccc2c(Cl)nc(Cl)nc21`, the IC50 in experiment [1] was more than 100 µM; with Human alphaherpesvirus 1, more than 100 µM; in the experiment on Cytomegalovirus it was 37 µM; in the experiment on HFF, 100 µM.

On to `Nc1nc2c(ncn2COCCO)c(=O)[nH]1` [ACYCLOVIR], for which the concentration for half-maximal inhibition (IC50) was more than 100 µM in experiment [1], more than 100 µM in experiment [2], 63 µM in the experiment with Cytomegalovirus and more than 100 µM in the experiment with HFF.

Regarding `Nc1nc2c(ncn2COC(CO)CO)c(=O)[nH]1` [GANCICLOVIR], the half-maximal inhibitory concentration (IC50) in experiment [1] is more than 100 µM; in experiment [2], 1000 µM; in the experiment on Cytomegalovirus it was 8.8 µM; in the experiment with HFF, more than 100 µM.
